pEC50, pKi: −log10 of the molar value. Calls of active or inactive are those of the source.

This note sets out measurements from ChEMBL document CHEMBL4433205, “Dual Pharmacophores Explored via Structure-Activity Relationship (SAR) Matrix: Insights into Potent, Bifunctional Opioid Ligand Design” (J Med Chem, 2019).

Data set [1] has as its system Mus musculus. Briefly: Antinociceptive activity in C57BL/6 mouse assessed as increase in latency to tail withdrawal by measuring time of action at 10 mg/kg, ip administered as bolus dose by warm water tail withdrawal assay. Format: functional. In outline: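 Male C57BL/6 mice; saline ip, baseline 30 min later, then single 10 mg/kg ip bolus in 5% DMSO/saline. Tail withdrawal in 50°C water (20 s cutoff) at 5, 15, 30 min and every 30 min until return to baseline; duration = time from dosing to baseline return, done only for fully active compounds.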

The target of data set [2] is T1, Delta-type opioid receptor (Rattus norvegicus, UniProt P33533). Kind of data set: Displacement of [3H]diprenorphine from rat delta opioid receptor expressed in rat C6 cell membranes measured after 1 hr by liquid scintillation counting method. Background: Loss of bound radioactivity is the signal in a displacement assay; it reports binding, not function.
For data set [3], the system named is Mus musculus. Briefly: Antinociceptive activity in C57BL/6 mouse assessed as increase in latency to tail withdrawal up to 10 mg/kg, ip administered at 30 mins interval measured during compound dosing by warm water tail withdrawal assay relative to control. Format: functional. A digest of the protocol: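 Male C57BL/6 mice, 20–30 g, 8–16 weeks. Saline ip, baseline latency 30 min later; then cumulative ip doses 1, 3.2, 10 mg/kg in 5% DMSO/saline at 30 min intervals, latency read 30 min after each. Tail tip (2–3 cm) in 50°C water, 20 s cutoff; expressed as % MPE (MPE = 20 s).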

Data set [4] addresses Delta-type opioid receptor (Rattus norvegicus) (UniProt P33533). Kind of data set: Antagonist activity at rat delta opioid receptor expressed in rat C6 cell membranes assessed as inhibition of SNC80-induced [35S] GTPgammaS binding measured after 1 hr. The format is functional. A digest of the protocol:
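Membranes from rat C6 glioma cells stably expressing rat DOR; [35S]-GTPγS (0.1 nM) binding stimulated by SNC80 concentration–response, alone or with test compound at 1 μM, 1 h at 25°C in 50 mM Tris-HCl, 100 mM NaCl, 5 mM MgCl2, pH 7.4, with 30 μM GDP; filtration and scintillation counting.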

Data set [5] is filed under the species Rattus norvegicus. Kind of data set: Selectivity ratio of Ki for rat delta opioid receptor expressed in rat C6 cell membranes to Ki for rat mu opioid receptor expressed in rat C6 cell membranes. The format is cell-based. A digest of the protocol: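 Competition binding against 0.2 nM [3H]-diprenorphine, using C6 membranes expressing rat MOR or rat DOR (20 μg protein/tube). Run in 50 mM Tris-HCl pH 7.4, 1 h at room temperature with shaking, then filtration and scintillation counting. Nonspecific binding with 10 μM naloxone.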

Data set [6] concerns the target T2, Mu-type opioid receptor (Rattus norvegicus, UniProt P33535). Briefly: Agonist activity at rat mu opioid receptor expressed in rat C6 cell membranes assessed as stimulation of [35S]GTPgammaS binding measured after 1 hr. Format: functional. In outline:
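Membranes (10–20 μg protein/tube) from stably transfected cells incubated 1 h at 25°C in 50 mM Tris-HCl, 100 mM NaCl, 5 mM MgCl2, pH 7.4, with 0.1 nM [35S]-GTPγS, 30 μM GDP and varying test concentrations; filtration, scintillation counting.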

Data set [7] has as its target Delta-type opioid receptor (Rattus norvegicus) (UniProt P33533). Briefly: Agonist activity at rat delta opioid receptor expressed in C6 cell membranes assessed as stimulation of [35S]GTPgammaS binding at 1 uM incubated for 1 hr relative to SNC80. Format: functional. A digest of the protocol: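 Rat DOR in C6 glioma membranes, [35S]-GTPγS binding (0.1 nM, 30 μM GDP, 1 h, 25°C). SNC80 concentration–response run alone and with 1 μM test compound present; stimulation expressed relative to SNC80. Ke = compound concentration/(EC50 shift − 1). Mean of ≥3 assays in duplicate.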
(In general: Binding of GTPγS marks nucleotide exchange on a G protein.)

In data set [8] the target is T3, Kappa-type opioid receptor (Homo sapiens, UniProt P41145). Briefly: Agonist activity at human kappa opioid receptor expressed in CHO cell membranes assessed as stimulation of [35S]GTPgammaS binding measured after 1 hr. The format is functional. To be noted: read-out: EC50.
The target in data set [9] is T2, Mu-type opioid receptor. Briefly: Displacement of [3H]diprenorphine from rat mu opioid receptor expressed in rat C6 cell membranes measured after 1 hr by liquid scintillation counting method. A digest of the protocol:
(§1)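 Competition with 0.2 nM [3H]-diprenorphine on membranes (20 μg protein/tube) from stably transfected cells in 50 mM Tris-HCl pH 7.4, 1 h at room temperature with shaking; GF/C filtration, three washes, scintillation counting. Nonspecific binding defined with 10 μM naloxone.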

Data set [10] addresses T3, Kappa-type opioid receptor. Kind of data set: Agonist activity at human kappa opioid receptor expressed in CHO cell membranes assessed as stimulation of [35S]GTPgammaS binding to G protein incubated for 1 hr relative to U69,593. The format is functional.
A short description of data set [11]: Lipophilicity, log P of the compound. Format: physicochemical. To be noted: octanol/water.
Data set [12] deals with T1, Delta-type opioid receptor. Briefly: Agonist activity at rat delta opioid receptor expressed in rat C6 cell membranes assessed as stimulation of [35S]GTPgammaS binding measured after 1 hr. To be noted: c6. The format is functional.
Data set [13] addresses T3, Kappa-type opioid receptor. Briefly: Displacement of [3H]diprenorphine from human kappa opioid receptor expressed in CHO cell membranes measured after 1 hr by liquid scintillation counting method. A digest of the protocol:
as §1

The target of data set [14] is Delta-type opioid receptor (Rattus norvegicus) (UniProt P33533). Kind of data set: Agonist activity at rat delta opioid receptor expressed in rat C6 cell membranes assessed as stimulation of [35S]GTPgammaS binding incubated for 1 hr relative to DPDPE. The format is functional.
Data set [15] has as its target Mu-type opioid receptor (Rattus norvegicus) (UniProt P33535). Kind of data set: Agonist activity at rat mu opioid receptor expressed in rat C6 glioma cell membranes assessed as stimulation of [35S]GTPgammaS binding measured after 1 hr relative to DAMGO. Format: functional.

T3 sequence (P41145 whole entry): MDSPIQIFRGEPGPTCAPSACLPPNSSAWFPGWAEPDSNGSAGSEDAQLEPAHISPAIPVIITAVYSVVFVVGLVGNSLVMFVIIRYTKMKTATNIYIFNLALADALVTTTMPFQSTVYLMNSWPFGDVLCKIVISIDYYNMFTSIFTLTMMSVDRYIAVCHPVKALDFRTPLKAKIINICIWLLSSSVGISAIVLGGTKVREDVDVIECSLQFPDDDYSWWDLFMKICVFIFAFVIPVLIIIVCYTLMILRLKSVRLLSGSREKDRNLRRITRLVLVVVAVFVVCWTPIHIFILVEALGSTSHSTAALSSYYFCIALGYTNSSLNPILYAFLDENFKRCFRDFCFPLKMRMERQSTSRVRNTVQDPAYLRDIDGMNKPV
Chain of Delta-type opioid receptor (Rattus norvegicus) (P33533 whole entry): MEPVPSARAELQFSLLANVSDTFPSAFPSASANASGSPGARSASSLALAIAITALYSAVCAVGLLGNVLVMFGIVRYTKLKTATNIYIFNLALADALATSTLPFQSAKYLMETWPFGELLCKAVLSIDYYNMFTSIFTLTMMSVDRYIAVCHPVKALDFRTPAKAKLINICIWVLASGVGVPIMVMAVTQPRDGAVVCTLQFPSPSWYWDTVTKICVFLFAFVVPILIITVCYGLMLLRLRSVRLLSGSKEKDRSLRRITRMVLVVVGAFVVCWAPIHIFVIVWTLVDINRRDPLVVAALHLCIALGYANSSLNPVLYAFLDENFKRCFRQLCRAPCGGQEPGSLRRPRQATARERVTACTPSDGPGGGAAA
T2 sequence (P33535 whole entry): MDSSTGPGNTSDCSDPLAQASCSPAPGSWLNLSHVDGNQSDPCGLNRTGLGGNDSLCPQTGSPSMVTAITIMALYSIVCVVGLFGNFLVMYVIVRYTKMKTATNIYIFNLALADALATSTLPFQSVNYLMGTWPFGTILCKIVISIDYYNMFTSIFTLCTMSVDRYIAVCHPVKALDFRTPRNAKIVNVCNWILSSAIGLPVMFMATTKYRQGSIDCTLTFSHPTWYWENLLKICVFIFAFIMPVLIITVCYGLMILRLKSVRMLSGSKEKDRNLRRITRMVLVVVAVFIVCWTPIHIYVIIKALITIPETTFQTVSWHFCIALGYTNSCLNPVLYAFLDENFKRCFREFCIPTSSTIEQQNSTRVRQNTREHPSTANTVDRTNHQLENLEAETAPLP
T1 sequence (P33533 whole entry): as the sequence (P33533 whole entry) above
Chain of Mu-type opioid receptor (Rattus norvegicus) (P33535 whole entry): as the sequence (P33535 whole entry) above

Broadly, the pKi is the negative decadic logarithm of the Ki, by convention in mol/L. A low value points to a high Ki. What is called pEC50 is −log10 of the EC50, conventionally taken in molar units. Usually logP stands for the decadic logarithm of the partition coefficient of the neutral form, usually between octanol and water. A lower logP goes with lower lipophilicity. Turning to `Cc1cc(O)cc(C)c1C[C@H](N)C(=O)N[C@@H]1CCN(S(C)(=O)=O)c2ccc(CN3CCc4ccccc4C3)cc21.O=C(O)C(F)(F)F`, the Time in data set [1] is 90 min. Further, the pKi is 9.01 in [2], 9.96 in data set [9] and 8.96 in [13]. The MPE in [3] was determined as 100%. Further, the Ke in data set [4] is 0.85 nM. In addition, the Ratio Ki in data set [5] stood at 9. The pEC50 in data set [6] is 9.92; in [8], 7.35. Besides, in data set [7], the Activity worked out at 100%. Further, the Efficacy in data set [10] worked out at 51%; in [15], 114%. In [11], this molecule displayed a logP of 3.1. In addition, the EC50 entry in [12] was “Not Active”. Moreover, in [14], the Efficacy result was “inactive”.
